Assay results published in ChEMBL document CHEMBL4270565, “Design, synthesis and antimicrobial evaluation of propylene-tethered ciprofloxacin-isatin hybrids” (Eur J Med Chem, 2018).
≈ marks a conversion by molar mass, not a printed value.

Key:
[1] = tested on: Klebsiella pneumoniae; experiment: Antibacterial activity against extended-spectrum beta-lactamase deficient Klebsiella pneumoniae 15-2 after 18 to 24 hrs by two-fold serial dilution method; assay type: functional
Outline: (§1)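 Agar two-fold dilution MIC. Compounds were dissolved in 0.1 N NaOH and water, then serially diluted in melted Mueller-Hinton agar, with top concentrations starting at 128. Plates were inoculated at about 10 cfu and incubated at 35 °C for 18–24 h. MIC was taken as the lowest concentration giving 90% inhibition of growth.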

[2] = tested on: Proteus mirabilis; experiment: Antibacterial activity against Proteus mirabilis 13-1 after 18 to 24 hrs by two-fold serial dilution method; assay type: functional; outline: as §1
[3] = tested on: Acinetobacter calcoaceticus; experiment: Antibacterial activity against Acinetobacter calcoaceticus ATCC 19606 after 18 to 24 hrs by two-fold serial dilution method; assay type: functional; outline: as §1
[4] = tested on: Staphylococcus aureus; experiment: Antibacterial activity against methicillin-sensitive Staphylococcus aureus ATCC 29213 after 18 to 24 hrs by two-fold serial dilution method; assay type: functional
Outline: (§2)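 Agar two-fold serial dilution in Mueller-Hinton agar. Strains came from the Chinese Center for Disease Control and Prevention. Compounds were dissolved in 0.1 N NaOH and water, then diluted in melted agar to final levels stepping down from 128. Plates were inoculated with bacterial cfu and incubated at 35 C for 18–24 h. MIC is the lowest concentration giving 90% growth inhibition.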

[5] = tested on: Proteus vulgaris; experiment: Antibacterial activity against Proteus vulgaris ATCC 29905 after 18 to 24 hrs by two-fold serial dilution method; assay type: functional; outline: as §1
[6] = tested on: Escherichia coli; experiment: Antibacterial activity against extended-spectrum beta-lactamase harboring Escherichia coli ATCC 35218 after 18 to 24 hrs by two-fold serial dilution method; assay type: functional; outline: as §2
[7] = tested on: Serratia marcescens; experiment: Antibacterial activity against Serratia marcescens ATCC 21074 after 18 to 24 hrs by two-fold serial dilution method; assay type: functional; outline: as §1
[8] = tested on: Klebsiella aerogenes; experiment: Antibacterial activity against Enterobacter aerogenes ATCC 13048 after 18 to 24 hrs by two-fold serial dilution method; assay type: functional; outline: as §1
[9] = tested on: Enterococcus faecalis; experiment: Antibacterial activity against Enterococcus faecalis ATCC 51299 after 18 to 24 hrs by two-fold serial dilution method; assay type: functional; outline: as §1
[10] = tested on: Klebsiella pneumoniae; experiment: Antibacterial activity against extended-spectrum beta-lactamase harboring Klebsiella pneumoniae ATCC 700603 after 18 to 24 hrs by two-fold serial dilution method; assay type: functional; outline: as §2
[11] = tested on: Enterobacter cloacae; experiment: Antibacterial activity against Enterobacter cloacae ATCC 43560 after 18 to 24 hrs by two-fold serial dilution method; assay type: functional
[12] = tested on: Enterococcus faecium; experiment: Antibacterial activity against Enterococcus faecium 13-7 after 18 to 24 hrs by two-fold serial dilution method; assay type: functional; outline: as §1
[13] = tested on: Pseudomonas aeruginosa; experiment: Antibacterial activity against Pseudomonas aeruginosa ATCC 27853 after 18 to 24 hrs by two-fold serial dilution method; assay type: functional; outline: as §1
[14] = tested on: Staphylococcus aureus; experiment: Antibacterial activity against methicillin-resistant Staphylococcus aureus ATCC 33591 after 18 to 24 hrs by two-fold serial dilution method; assay type: functional; outline: as §2
[15] = tested on: Enterococcus faecium; experiment: Antibacterial activity against Enterococcus faecium ATCC 700221 after 18 to 24 hrs by two-fold serial dilution method; assay type: functional; outline: as §1
[16] = tested on: Morganella morganii; experiment: Antibacterial activity against Morganella morganii ATCC 25830 after 18 to 24 hrs by two-fold serial dilution method; assay type: functional; outline: as §1
[17] = tested on: Staphylococcus epidermidis; experiment: Antibacterial activity against methicillin-sensitive Staphylococcus epidermidis ATCC 12228 after 18 to 24 hrs by two-fold serial dilution method; assay type: functional; outline: as §1
[18] = tested on: Stenotrophomonas maltophilia; experiment: Antibacterial activity against Stenotrophomonas maltophilia ATCC 13636 after 18 to 24 hrs by two-fold serial dilution method; assay type: functional; outline: as §1
[19] = tested on: Enterococcus faecalis; experiment: Antibacterial activity against Enterococcus faecalis ATCC 29212 after 18 to 24 hrs by two-fold serial dilution method; assay type: functional; outline: as §1
[20] = tested on: Escherichia coli; experiment: Antibacterial activity against extended-spectrum beta-lactamase deficient Escherichia coli ATCC 25922 after 18 to 24 hrs by two-fold serial dilution method; assay type: functional; outline: as §1
[21] = Cytotoxicity against African green monkey Vero cells assessed as reduction in cell viability after 72 hrs by MTT assay; assay type: cell-based; conditions: chlorocebus sabaeus
Outline: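 VERO cells were kept in MEM with Earle's salts and 10% FBS at 37 °C, 5% CO2. They were seeded in 96-well plates and allowed to recover for 24 h. Cells were then exposed to compounds in DMSO over a series from 1000 down to 4 for 72 h. Viability was read by MTT, and CC50 was calculated by Bliss analysis.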

[22] = tested on: Mycobacterium tuberculosis; experiment: Antimycobacterial activity against Mycobacterium tuberculosis H37Rv after 7 days; assay type: functional; conditions: 168 h
Outline: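 Rapid direct susceptibility test in 48-well plates. Two-fold dilutions of compound from DMSO stocks were mixed with an equal volume of bacterial suspension. Medium-only wells served as growth controls and water-only wells as no-growth controls. Plates were sealed and held at 37 C in a humid box, and controls were checked at 3 days. MIC (90% growth inhibition) was read visually by high-magnification observation of the cells and re-read at 7 days.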

[23] = tested on: Citrobacter freundii; experiment: Antibacterial activity against extended-spectrum beta-lactamase harboring Citrobacter freundii ATCC 43864 after 18 to 24 hrs by two-fold serial dilution method; assay type: functional; outline: as §2
[24] = tested on: Providencia rettgeri; experiment: Antibacterial activity against Providencia rettgeri ATCC 31052 after 18 to 24 hrs by two-fold serial dilution method; assay type: functional; outline: as §1
[25] = tested on: Staphylococcus epidermidis; experiment: Antibacterial activity against methicillin-resistant Staphylococcus epidermidis 13-3 after 18 to 24 hrs by two-fold serial dilution method; assay type: functional; outline: as §2

Structure (SMILES): CO/N=C1\C(=O)N(CCCN2CCN(c3cc4c(cc3F)c(=O)c(C(=O)O)cn4C3CC3)CC2)c2ccccc21
- MIC90 [1]: ≤ 0.03 µg/mL
- MIC90 [2]: ≤ 0.03 µg/mL
- MIC90 [3]: 0.5 µg/mL (≈ 0.913 µM)
- MIC90 [4]: 0.125 µg/mL (≈ 0.228 µM)
- MIC90 [5]: ≤ 0.03 µg/mL
- MIC90 [6]: ≤ 0.03 µg/mL
- MIC90 [7]: 0.06 µg/mL (≈ 0.11 µM)
- MIC90 [8]: ≤ 0.03 µg/mL
- MIC90 [9]: 1 µg/mL (≈ 1.83 µM)
- MIC90 [10]: 0.5 µg/mL (≈ 0.913 µM)
- MIC90 [11]: ≤ 0.03 µg/mL
- MIC90 [12]: 32 µg/mL (≈ 58.4 µM)
- MIC90 [13]: 1 µg/mL (≈ 1.83 µM)
- MIC90 [14]: 0.25 µg/mL (≈ 0.457 µM)
- MIC90 [15]: 8 µg/mL (≈ 14.6 µM)
- MIC90 [16]: ≤ 0.03 µg/mL
- MIC90 [17]: 0.125 µg/mL (≈ 0.228 µM)
- MIC90 [18]: 0.06 µg/mL (≈ 0.11 µM)
- MIC90 [19]: 0.5 µg/mL (≈ 0.913 µM)
- MIC90 [20]: ≤ 0.03 µg/mL
- CC50 at 72 h [21]: 32 µg/mL (≈ 58.4 µM)
- MIC90 [22]: 0.39 µg/mL (≈ 0.712 µM)
- MIC90 [23]: ≤ 0.03 µg/mL
- MIC90 [24]: ≤ 0.03 µg/mL
- MIC90 [25]: 2 µg/mL (≈ 3.65 µM)

Structure (SMILES): CCO/N=C1\C(=O)N(CCCN2CCN(c3cc4c(cc3F)c(=O)c(C(=O)O)cn4C3CC3)CC2)c2ccc(C)cc21
- MIC90 [1]: ≤ 0.03 µg/mL
- MIC90 [2]: ≤ 0.03 µg/mL
- MIC90 [3]: 0.5 µg/mL (≈ 0.869 µM)
- MIC90 [4]: 0.125 µg/mL (≈ 0.217 µM)
- MIC90 [5]: ≤ 0.03 µg/mL
- MIC90 [6]: ≤ 0.03 µg/mL
- MIC90 [7]: 0.06 µg/mL (≈ 0.104 µM)
- MIC90 [8]: ≤ 0.03 µg/mL
- MIC90 [9]: 1 µg/mL (≈ 1.74 µM)
- MIC90 [10]: 0.5 µg/mL (≈ 0.869 µM)
- MIC90 [11]: ≤ 0.03 µg/mL
- MIC90 [12]: 32 µg/mL (≈ 55.6 µM)
- MIC90 [13]: 1 µg/mL (≈ 1.74 µM)
- MIC90 [14]: 0.125 µg/mL (≈ 0.217 µM)
- MIC90 [15]: 4 µg/mL (≈ 6.95 µM)
- MIC90 [16]: ≤ 0.03 µg/mL
- MIC90 [17]: 0.125 µg/mL (≈ 0.217 µM)
- MIC90 [18]: 0.06 µg/mL (≈ 0.104 µM)
- MIC90 [19]: 0.5 µg/mL (≈ 0.869 µM)
- MIC90 [20]: ≤ 0.03 µg/mL
- CC50 at 72 h [21]: 128 µg/mL (≈ 222 µM)
- MIC90 [22]: 3.12 µg/mL (≈ 5.42 µM)
- MIC90 [23]: ≤ 0.03 µg/mL
- MIC90 [24]: ≤ 0.03 µg/mL
- MIC90 [25]: 2 µg/mL (≈ 3.47 µM)

Structure (SMILES): O=C1C(=O)N(CCCN2CCN(c3cc4c(cc3F)c(=O)c(C(=O)O)cn4C3CC3)CC2)c2ccccc21
- MIC90 [1]: 0.125 µg/mL (≈ 0.241 µM)
- MIC90 [2]: ≤ 0.03 µg/mL
- MIC90 [3]: 1 µg/mL (≈ 1.93 µM)
- MIC90 [4]: 0.25 µg/mL (≈ 0.482 µM)
- MIC90 [5]: ≤ 0.03 µg/mL
- MIC90 [6]: ≤ 0.03 µg/mL
- MIC90 [7]: 0.25 µg/mL (≈ 0.482 µM)
- MIC90 [8]: ≤ 0.03 µg/mL
- MIC90 [9]: 1 µg/mL (≈ 1.93 µM)
- MIC90 [10]: 1 µg/mL (≈ 1.93 µM)
- MIC90 [11]: 0.03 µg/mL (≈ 0.0579 µM)
- MIC90 [12]: 64 µg/mL (≈ 123 µM)
- MIC90 [13]: 1 µg/mL (≈ 1.93 µM)
- MIC90 [14]: 0.25 µg/mL (≈ 0.482 µM)
- MIC90 [15]: 8 µg/mL (≈ 15.4 µM)
- MIC90 [16]: ≤ 0.03 µg/mL
- MIC90 [17]: 0.25 µg/mL (≈ 0.482 µM)
- MIC90 [18]: 0.125 µg/mL (≈ 0.241 µM)
- MIC90 [19]: 1 µg/mL (≈ 1.93 µM)
- MIC90 [20]: ≤ 0.03 µg/mL
- CC50 at 72 h [21]: 128 µg/mL (≈ 247 µM)
- MIC90 [22]: 0.2 µg/mL (≈ 0.386 µM)
- MIC90 [23]: ≤ 0.03 µg/mL
- MIC90 [24]: 0.03 µg/mL (≈ 0.0579 µM)
- MIC90 [25]: 4 µg/mL (≈ 7.71 µM)

Structure (SMILES): CCO/N=C1\C(=O)N(CCCN2CCN(c3cc4c(cc3F)c(=O)c(C(=O)O)cn4C3CC3)CC2)c2ccccc21
- MIC90 [1]: 0.03 µg/mL (≈ 0.0534 µM)
- MIC90 [2]: ≤ 0.03 µg/mL
- MIC90 [3]: 1 µg/mL (≈ 1.78 µM)
- MIC90 [4]: 0.25 µg/mL (≈ 0.445 µM)
- MIC90 [5]: ≤ 0.03 µg/mL
- MIC90 [6]: ≤ 0.03 µg/mL
- MIC90 [7]: 0.125 µg/mL (≈ 0.223 µM)
- MIC90 [8]: ≤ 0.03 µg/mL
- MIC90 [9]: 1 µg/mL (≈ 1.78 µM)
- MIC90 [10]: 0.5 µg/mL (≈ 0.89 µM)
- MIC90 [11]: 0.06 µg/mL (≈ 0.107 µM)
- MIC90 [12]: 32 µg/mL (≈ 57 µM)
- MIC90 [13]: 1 µg/mL (≈ 1.78 µM)
- MIC90 [14]: 0.25 µg/mL (≈ 0.445 µM)
- MIC90 [15]: 8 µg/mL (≈ 14.2 µM)
- MIC90 [16]: 0.03 µg/mL (≈ 0.0534 µM)
- MIC90 [17]: 0.25 µg/mL (≈ 0.445 µM)
- MIC90 [18]: 0.125 µg/mL (≈ 0.223 µM)
- MIC90 [19]: 1 µg/mL (≈ 1.78 µM)
- MIC90 [20]: ≤ 0.03 µg/mL
- CC50 at 72 h [21]: 64 µg/mL (≈ 114 µM)
- MIC90 [22]: 0.78 µg/mL (≈ 1.39 µM)
- MIC90 [23]: ≤ 0.03 µg/mL
- MIC90 [24]: ≤ 0.03 µg/mL
- MIC90 [25]: 2 µg/mL (≈ 3.56 µM)
